Article PMC5903260 (British Journal of Clinical Pharmacology, 2018)
Like-named read-outs stand apart in the source and are kept apart here. One block for each compound: values may come before it.

Columns and labels:
[1] = format: in vivo, human; conditions: for measured plasma concentrations of metabolites: all samples after regorafenib eye drops, below LLOQ (2 μg l^−1); for Cmax: C max
Outline: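 Plasma was sampled from predose to 7 days after a single dose, or to 14 days after the last of 14 days' dosing, with dense early time points. Parent and metabolites M-2 and M-5 were measured by validated LC-MS/MS; LLOQ was 0.1 µg l⁻¹ for parent and 2 µg l⁻¹ for metabolites. AUC over dosing intervals, AUC₀₋tlast, Cav, Cmax, Cmin, t1/2 and accumulation ratios were derived, with log-normal ANOVA for dose proportionality.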

[2] = Subject rating of treatment; format: in vivo, human; conditions: numerical rating scale 0 (none) to 10 (very severe); comparable with placebo
[3] = Safety, tolerability and functional ocular assessments in healthy volunteers; format: in vivo, human
Outline: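 Randomized, double-masked, placebo-controlled ascending-dose design: four cohorts of 12 healthy men (9 active, 3 placebo). Drops of 30 mg ml⁻¹ (25 μl) were given to the left eye as 0.75 mg once, or 0.75 mg bid or tid for 14 days, or 1.5 mg tid for 3 days then both eyes to 14 days. Ocular symptoms were scored 5 min post-dose on a four-point scale. Visual acuity was tested at 4 m per ETDRS protocol.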

[4] = cited from earlier work
[5] = all regorafenib cohorts pooled (n = 36)

- measured plasma concentrations of metabolites [1]: < 2 µg/L
Compound: CNC(=O)c1cc(Oc2ccc(NC(=O)Nc3ccc(Cl)c(C(F)(F)F)c3)c(F)c2)cc[n+]1[O-] [M‐2]

- measured plasma concentrations of metabolites [1]: < 2 µg/L
Compound: NC(=O)c1cc(Oc2ccc(NC(=O)Nc3ccc(Cl)c(C(F)(F)F)c3)c(F)c2)cc[n+]1[O-] [M‐5]

Compound: CNC(=O)c1cc(Oc2ccc(NC(=O)Nc3ccc(Cl)c(C(F)(F)F)c3)c(F)c2)ccn1 [Regorafenib]
- pain and discomfort ratings [2]: mostly 0
- C av0–8 ([1]; first dose, Cohort 1, 0.75 mg single dose, plasma, geometric mean/%CV (range)): 0.0377 ng/mL
- C av0–8 ([1]; first dose, Cohort 3, 0.75 mg tid (2.25 mg day^−1), plasma, geometric mean/%CV (range)): 0.0352 ng/mL
- C av0–8 ([1]; first dose, Cohort 4, 1.5 mg tid (9.0 mg day^−1), plasma, geometric mean/%CV (range)): 0.0564 ng/mL
- Tmax ([1]; human, plasma, topical, tmax,md (time to reach maximum plasma concentration following multiple drug administration), individual subjects, after the last dose): 0 to 12 h
- Cav0–12md (average concentration over the 12h dosing interval) ([1]; last dose, 0.75 mg bid (Cohort 2)): 3.39 ng/mL
- C av0–8,md ([1]; last dose, Cohort 3, 0.75 mg tid (2.25 mg day^−1), geometric mean/%CV (range)): 4.01 ng/mL
- C av0–8,md ([1]; last dose, Cohort 4, 1.5 mg tid (9.0 mg day^−1), geometric mean/%CV (range)): 12.2 ng/mL
- AUC ([1]; male, human, plasma, topical, 0.75 mg): 40.7 ng·h/mL
- AUC(0-t) ([1]; male, human, plasma, topical, 0.75 mg, AUC 0–8, first dose, Cohort 2, 0.75 mg bid (1.5 mg day^−1), geometric mean/%CV (range)): 0.255 ng·h/mL
- AUC(0-t) ([1]; male, human, plasma, topical, 0.75 mg, AUC 0–8, first dose, Cohort 3, 0.75 mg tid (2.25 mg day^−1), geometric mean/%CV (range)): 0.282 ng·h/mL
- AUC(0-t) ([1]; male, human, plasma, topical, 0.75 mg, AUC0–tlast, Cohort 1, 0.75 mg single dose): 39.2 ng·h/mL
- Cmax ([1]; male, human, plasma, topical, 0.75 mg, first dose, Cohort 1, 0.75 mg single dose, geometric mean/%CV (range)): 0.42 ng/mL
- Cmax ([1]; male, human, plasma, topical, 0.75 mg, first dose, Cohort 2, 0.75 mg bid (1.5 mg day^−1), geometric mean/%CV (range)): 0.234 ng/mL
- Cmax ([1]; male, human, plasma, topical, 0.75 mg, first dose, Cohort 3, 0.75 mg tid (2.25 mg day^−1), geometric mean/%CV (range)): 0.186 ng/mL
- Tmax ([1]; male, human, plasma, topical, 0.75 mg, t max, first dose, Cohort 1, 0.75 mg single dose, median (range)): 24 h
- Tmax ([1]; male, human, plasma, topical, 0.75 mg, t max, first dose, Cohort 2, 0.75 mg bid (1.5 mg day^−1), median (range)): 11.9 h
- Tmax ([1]; male, human, plasma, topical, 0.75 mg, t max, first dose, Cohort 3, 0.75 mg tid (2.25 mg day^−1), median (range)): 7.92 h
- AUC(0-t) ([1]; male, human, plasma, topical, 1.5 mg, AUC 0–8, first dose, Cohort 4, 1.5 mg tid (9.0 mg day^−1), geometric mean/%CV (range)): 0.451 ng·h/mL
- Cmax ([1]; male, human, plasma, topical, 1.5 mg, first dose, Cohort 4, 1.5 mg tid (9.0 mg day^−1), geometric mean/%CV (range)): 0.302 ng/mL
- Tmax ([1]; male, human, plasma, topical, 1.5 mg, t max, first dose, Cohort 4, 1.5 mg tid (9.0 mg day^−1), median (range)): 8 h
- day when steady state was reached ([1]; multiple-dose regimens, plasma concentrations): 7 days
- safety and tolerability over the dose range ([3]; 0.75 mg single dose to 1.5 mg tid both eyes (9 mg day^−1), 30 mg ml^−1, 14 days): safe and well tolerated
- eyelid redness and oedema, conjunctival hyperaemia and oedema ([3]; across all regorafenib cohorts): mild and comparable with the effects of placebo
- subjects with a burning sensation [3, 5]: 25%
- subjects with a foreign body sensation [3, 5]: 17%
- subjects with a transient reduction in visual acuity [3, 5]: 31%
- subjects with blurred vision after solicited questioning [3, 5]: 97%
- subjects with increased lacrimation [3, 5]: 8%
- subjects with itching [3, 5]: 17%
- subjects with lid oedema [3, 5]: 8%
- subjects with ocular/conjunctival redness [3, 5]: 19%
- effect on electrocardiographic parameters ([3]; healthy volunteers, eye drops): No effect
- apparent terminal elimination t1/2 after oral administration [4]: 20 to 30 h
